Screening data deposited in PubChem by several laboratories.
Sampled rows, rich in hits. Any-hit rate of the full collection: about 2.2%.
SF1 activator: activators of human SF-1, primary screen, cell-based, CHO-K1, Gal4-SF-1 LBD, luciferase luminescence | Steroidogenic factor 1 (Homo sapiens), Q13285 | CHO-K1 Gal4-SF-1 LBD luciferase reporter; % increase over DMSO SF-1-specific signal | activation, % at 10 µM | actives 1.9% (n = 65,000);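 active = activation above the mean activation of all tested compounds plus 3 SD, cut at about 50% in these data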
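Assay system: CHO-K1 cells co-transfected with Gal4 DBD–human SF-1 LBD, 5xGal4 luciferase reporter; doses: 10 µM only; incubation: 20 h compound exposure at 37 °C after 1 h cell settling; signal: luciferase light emission; evaluation: percent activation versus DMSO; repeats: one test per compound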
AP ELISA ortho: alternative complement pathway inhibitors, primary screen, biochemical, ELISA, human serum, orthogonally pooled compounds | LPS-coated ELISA, C3 deposition; tested in compound mixtures | inhibition, % at 5 µM | actives 0.08% (n = 62,000) | AID 1235, 2008;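 active = inhibition above 30% in each of the two pooled mixtures holding the compound, so the lower value exceeds 30%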;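 note: 0% = serum in Mg-EGTA without compound and 100% = EDTA serum blank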
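Test system: human serum complement alternative pathway, C3 deposition onto LPS / Medium: Mg2+-EGTA GVB++ buffer containing human serum at 1:15 dilution / Probe or stimulus: Plate-bound LPS / Times: 1 h at 37 °C / Signal: ELISA with HRP anti-human C3 antibody, TMB substrate, absorbance 450 nm / Measure: percent inhibition / Repeats: two pool placements per compound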
RORa activator: activators of orphan receptor RORA, primary screen, cell-based, luminescence; actives 1.5% (n = 65,000); activation, % at 10 µM; Nuclear receptor ROR-alpha (Homo sapiens), P35398; CHO-K1 Gal4-RORA LBD luciferase reporter; percent increase over mock-subtracted basal signal; AID 560, 2006;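 active = activation above the mean of all tested compounds plus 3 SD, cut at about 49% in these data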;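 note: 0% = DMSO-treated RORA cells and 100% = added signal equal to DMSO minus mock-transfected cells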
MT1-MMP txn act: MT1-MMP promoter reporter activation – cell-based, luciferase luminescence, primary screen; HT1080 MT1-MMP promoter luciferase reporter, overnight; stronger effect = higher value; activation factor at 10 µM; actives 0.16% (n = 86,000); AID 750, 2007;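 active = activation factor of at least 2 for MT1-MMP transcription at 10 µM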
E coli RNAP: E. coli RNAP inhibitors, biochemical. AID 559, 2006. DNA-directed RNA polymerase subunit beta (Escherichia coli (strain K12)), P0A8V2. E. coli RNA polymerase, fluorescence transcription assay. inhibition, %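 (tested at 10 µM)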. actives 0.2% (n = 62,000); in the data active = inhibition above about 20%;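 note: 0% = enzyme without compound and 100% = no enzyme blank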
TNAP act DEA: human TNAP enzyme activators, primary screen, biochemical, luminescent, intermediate phosphate acceptor level. activation factor at 20 µM. purified TNAP, CDP-star luminescence, 100 mM DEA, 30 min; stronger effect = higher value; scale: 0 levamisole-inhibited, 1 vehicle-only enzyme. Alkaline phosphatase, tissue-nonspecific isozyme (Homo sapiens), P05186. AID 813, 2007. 64,000 tested, under 10 active;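 active = activation factor of at least 2 at 20 µM, relative to controls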
Target sequence (P05186 whole entry, looked up): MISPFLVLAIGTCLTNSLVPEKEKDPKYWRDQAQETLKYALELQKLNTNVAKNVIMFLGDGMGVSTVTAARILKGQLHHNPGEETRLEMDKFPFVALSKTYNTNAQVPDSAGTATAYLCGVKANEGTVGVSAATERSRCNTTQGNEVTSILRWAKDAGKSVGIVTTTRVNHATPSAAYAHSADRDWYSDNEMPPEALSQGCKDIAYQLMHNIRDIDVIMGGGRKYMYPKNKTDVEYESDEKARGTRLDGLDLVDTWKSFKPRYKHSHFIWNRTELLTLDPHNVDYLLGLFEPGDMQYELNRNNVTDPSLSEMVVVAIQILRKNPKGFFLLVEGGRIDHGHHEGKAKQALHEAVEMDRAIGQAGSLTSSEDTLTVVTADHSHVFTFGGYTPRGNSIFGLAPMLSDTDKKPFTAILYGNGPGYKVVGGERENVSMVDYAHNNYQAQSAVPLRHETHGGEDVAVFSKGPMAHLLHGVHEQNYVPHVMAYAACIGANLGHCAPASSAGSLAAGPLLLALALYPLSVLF
* marks the source's active call; other numbers are inactive results; / = not tested or not shown.

SMILES | SF1 activator | AP ELISA ortho | RORa activator | MT1-MMP txn act | E coli RNAP | TNAP act DEA
COc1ccc(C2=NOC(CN3C(=O)c4ccccc4S3(=O)=O)C2)cc1 (stereo not drawn) | 67* | -6 | 35 | 1.2 | 6 | 0.9
CCOC(=O)c1cnc(SCC(=O)c2ccc(C)cc2)nc1N | / | / | / | 1.3 | / | /
N#CCCn1cc(/C=N/O)c(-c2ccc(-c3ccccc3)cc2)n1 | 57* | 19 | 34 | 1 | 4 | 1
CC1(C)NC(=O)N(CC(O)Cn2nnc3ccccc32)C1=O (stereo not drawn) | -13 | -2 | 6 | 1 | 8 | 0.8
[O-][n+]1c2c(c3c4non(O)c4ccc31)CCCC2 | / | / | / | 1 | / | /
CC1(C)CC(=O)C=C(NCC2CCCO2)C1 (stereo not drawn) | -2 | -13 | 17 | 1.1 | -6 | 1
O=C1CCCN1CCCNc1ncnc2c1cnn2-c1ccc(Cl)cc1 | 19 | 20 | 69* | 1.5 | 9 | 1
O=C(NCc1cn2ccsc2n1)c1cccc(C(F)(F)F)c1 | -8 | 14 | -15 | 1.1 | 22* | 1
O=C(Nc1ccc(-c2nc3ncccc3o2)cc1)c1ccco1 | 63* | -3 | 42 | 1.1 | 8 | 1
CCOc1ccc2nc(N3CCCCCC3)sc2c1 | 58* | 0 | 36 | 1.2 | 8 | 0.9
Cc1cc(C#N)c(C)n1-c1cc(S(=O)(=O)N2CCOCC2)ccc1N1CCCC1 | / | / | / | 1.3 | / | /
O=C(Nc1cccc(OC(F)(F)F)c1)c1ccc(Br)o1 | 1 | -7 | 26 | 1.2 | -7 | 2.3*
Cc1cc(C)c(N2CCN(S(=O)(=O)N3CCCCCC3)CC2)c(C)c1 | -12 | 3 | -7 | 1.1 | 4 | 0.9
CCOc1cc2[nH]c(=O)n(CCCCC(=O)NC3CCCCC3)c(=O)c2cc1OCC | -2 | 0 | 28 | 1.3 | 2 | 1
Cc1ccc(C(=O)Nc2ncc(Cc3ccccc3)s2)o1 | 61* | 4 | -12 | 1.4 | / | 1
CC(O)CN(Cc1cccc(Cl)c1)CC(C)O (stereo not drawn) | -6 | 14 | -11 | 1.1 | -7 | 0.9
Cc1c(C(=O)NCc2cccnc2)sc2nc(-c3ccccc3)cn12 | 33 | 19 | 54* | / | 4 | 1
O=c1c2ccccc2nnn1CSc1nnc(COc2ccc(Cl)cc2)n1Cc1ccco1 | 56* | 10 | -11 | 1.1 | -1 | 0.9
CCN(CC)S(=O)(=O)c1cccc(-c2nnc(SCC(=O)NC3CCCCCCC3)n2N)c1 | / | / | / | 1 | / | /
CCn1cnc2cc(NCc3ccc(C)cc3)ccc21 | 50* | 7 | 44 | 1.4 | 8 | 1
COc1ccc(CCNC(=O)CN2C(=O)c3ccccc3S2(=O)=O)cc1 | 4 | / | -9 | 1.2 | / | /
Clc1ccc(Cn2ncc3c(NCc4ccco4)ncnc32)c(Cl)c1 | 62* | -21 | 46 | 1.1 | 2 | 1
CCC1=C2CC[C@H]3C(=O)N(C)C(=O)[C@H]3[C@H]2[C@@]2(C)C(=O)N(CC3CC3)C(=O)N2C1=O | / | / | / | 1.1 | / | /
O=C(Nc1ccccc1-c1nc2ccccc2o1)c1ccc2c(c1)OCCO2 | -3 | -8 | -8 | 0.8 | 7 | 0.9
Cc1onc(-c2ccccc2)c1C(=O)Nc1nc(-c2cc(F)ccc2F)cs1 | 54* | 8 | 18 | 0.7 | 5 | 0.9
SMILES | SF1 activator | AP ELISA ortho | RORa activator | MT1-MMP txn act | E coli RNAP | TNAP act DEA
COc1ccccc1-c1ccc(NC2CCCCC2)nn1 | 80* | 6 | 27 | 1.7 | 1 | 0.9
O=C(/C=C/Nc1cccc(O)c1)c1ccccc1 | 57* | -2 | 12 | / | 4 | 0.9
c1ccc(OCCOc2ncnc3ccccc23)cc1 | 50* | 6 | 38 | 1.5 | 14 | 0.9
Cc1cccc(NC(=O)c2cnc3sccn3c2=O)n1 | 34 | -6 | 16 | / | -7 | 0.9
COC(=O)c1sc(NC(=O)c2ccco2)nc1C | 50* | 16 | 28 | 1.1 | 4 | 0.9
O=C(Cc1cccs1)Nc1ccc(C(=O)O)cc1 | -6 | 15 | 2 | 1.9 | 9 | 0.9
CCOC(=O)C1CCCN(C(=O)COC(=O)C2=COCCO2)C1 (stereo not drawn) | 8 | 2 | -4 | 1.2 | 1 | 0.9
CCC/C=C(\CCC)C(NS(=O)(=O)c1ccc(-c2ccccc2)cc1)c1ccc(C(=O)OC)cc1 (stereo not drawn) | / | / | / | 1.2 | / | /
COc1ccc(C2=NOC(C(=O)N3CCOCC3)C2)cc1OC (stereo not drawn) | 28 | 10 | 2 | 1.3 | 2 | 0.9
O=C(CSc1ncnc2c1oc1ccccc12)c1cccs1 | 71* | -12 | 40 | 1.6 | 6 | 0.9
COc1ccc(NC(=O)CN2CCN(C3c4ccccc4-c4ccccc43)CC2)cc1 | / | / | / | 1 | / | /
Cc1cc(C(=O)Nc2sc3c(c2C#N)CCCC3)no1 | 71* | 14 | 41 | 1.2 | 9 | 0.9
O=C(Nc1ccc(Cl)cn1)c1ccc2ccccc2n1 | / | / | / | 1.5 | / | /
CCc1ccc2c(COC(=O)c3n[nH]c4ccccc34)cc(=O)oc2c1 | 58* | 20 | 28 | 1.5 | 0 | 0.9
CCCc1ccc(OCc2nc(-c3ccc(NC(=O)c4ccco4)cc3)no2)cc1 | 50* | -12 | 44 | 1.3 | 1 | 0.9
COC(=O)C1(CC(C)C)C=C2C(=C(C(C)C)C(=O)C2C)CN1 (stereo not drawn) | / | / | / | 1.5 | / | /
CC(=O)N(Cc1cc(=O)[nH]c2ccccc12)c1ccccc1 | -19 | 4 | -20 | 1.2 | 6 | 0.9
CC(C)Cc1cc(C(=O)Nc2sc3c(c2C#N)CCCC3)no1 | 15 | 15 | 41 | 1.2 | 1 | 0.9
CCN(CC)S(=O)(=O)c1cccc(-c2nc3n(n2)Cc2ccccc2-3)c1 | 61* | 0 | 46 | 1.1 | 5 | 0.9
CCC(C)c1ccc(NC(=O)C2CCCN(c3ncccn3)C2)cc1 (stereo not drawn) | 72* | -1 | 76* | 1.3 | 2 | 0.9
COc1cccc(NC(=O)c2ccco2)c1 | 27 | 8 | 54* | 1.5 | 2 | 0.9
CC1=C(C(=O)OCc2ccccc2)C(c2ccccc2OC(=O)c2cccs2)NC(=O)N1CCCC(=O)O (stereo not drawn) | / | / | / | 1.2 | / | /
CCOC(=O)c1cnc(-c2ccccc2)nc1N | 64* | -8 | 48 | 1 | 0 | 0.9
COc1ccc(C(=O)n2nc(-c3ccco3)nc2SC)cc1OC | 1 | 102* | 1 | 1.2 | 4 | 0.9
COc1ccc(-c2noc(Cc3ccccc3OC)n2)cc1 | 22 | 10 | -7 | 1.4 | 3 | 0.9
O=C(COc1ccccc1)Nc1ccc(-c2nnc(-c3ccco3)o2)cc1 | 66* | -2 | 49 | 1.1 | 9 | 0.9
Cc1nc(NC(=O)c2ccccc2)sc1-c1csc(NCc2ccccc2)n1 | / | / | / | 1.1 | / | /
Cc1cccc2sc(NC(=O)c3ccc(Cl)s3)nc12 | 50* | 2 | 23 | 1.7 | 15 | 0.9
Clc1ccc(-c2nc3n(n2)Cc2ccccc2-3)cc1 | / | / | / | 0.6 | / | /
